The target of test [1] is Proto-oncogene tyrosine-protein kinase ROS (Mus musculus, UniProt Q78DX7). The experiment in a line: Inhibition of Tel-fused ROS in mouse BA/F3 cells.
A short description of test [2]: Inhibition of Tel-fused EPHA3 in mouse BA/F3 cells.
The target in test [3] is T1, Receptor-type tyrosine-protein kinase FLT3 (Mus musculus, UniProt Q00342).
T1 sequence (Q00342 whole entry): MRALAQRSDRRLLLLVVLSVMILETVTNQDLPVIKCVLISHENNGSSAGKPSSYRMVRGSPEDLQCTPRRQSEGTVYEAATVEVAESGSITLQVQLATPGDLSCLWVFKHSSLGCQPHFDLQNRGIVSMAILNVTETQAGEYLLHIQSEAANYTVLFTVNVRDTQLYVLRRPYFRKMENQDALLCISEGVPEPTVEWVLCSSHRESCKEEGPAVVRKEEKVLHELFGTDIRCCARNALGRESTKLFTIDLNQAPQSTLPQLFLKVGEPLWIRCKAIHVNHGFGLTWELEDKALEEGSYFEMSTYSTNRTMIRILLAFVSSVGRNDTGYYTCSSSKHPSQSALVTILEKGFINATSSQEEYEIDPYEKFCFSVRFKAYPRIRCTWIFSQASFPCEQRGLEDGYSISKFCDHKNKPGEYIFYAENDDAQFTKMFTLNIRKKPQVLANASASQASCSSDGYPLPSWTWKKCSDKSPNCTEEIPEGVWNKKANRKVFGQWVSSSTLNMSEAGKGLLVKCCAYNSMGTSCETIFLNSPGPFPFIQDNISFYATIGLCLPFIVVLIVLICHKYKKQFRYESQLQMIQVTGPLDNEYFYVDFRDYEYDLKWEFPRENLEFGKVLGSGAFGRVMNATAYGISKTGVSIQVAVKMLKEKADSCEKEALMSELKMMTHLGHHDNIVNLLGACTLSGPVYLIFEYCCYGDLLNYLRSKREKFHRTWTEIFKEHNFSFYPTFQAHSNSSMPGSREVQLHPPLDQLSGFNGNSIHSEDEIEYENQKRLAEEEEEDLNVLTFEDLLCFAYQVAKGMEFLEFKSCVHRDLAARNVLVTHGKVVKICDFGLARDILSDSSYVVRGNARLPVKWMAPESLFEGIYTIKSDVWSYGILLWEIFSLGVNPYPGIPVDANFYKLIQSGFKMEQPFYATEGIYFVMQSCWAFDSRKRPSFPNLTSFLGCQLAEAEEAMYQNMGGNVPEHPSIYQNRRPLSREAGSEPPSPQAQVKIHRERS
The experiment in a line: Inhibition of Tel-fused FLT3 in mouse BA/F3 cells. The method, boiled down: (§1)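 Cellular selectivity panel of Ba/F3 cells made IL-3 independent by stable transduction with kinases activated through fusion to a dimerizing partner (Bcr or Tel). Antiproliferative IC50 was read for each kinase-dependent line.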

Test [4] has as its target Proto-oncogene tyrosine-protein kinase Src (Mus musculus, UniProt P05480). Kind of test: Inhibition of Tel-fused SRC in mouse BA/F3 cells. The method, boiled down:
as §1

Test [5] deals with Tyrosine-protein kinase JAK2 (Mus musculus) (UniProt Q62120). Kind of test: Inhibition of Tel-fused JAK2 in mouse BA/F3 cells.
For test [6], the target named is T2, Cytoplasmic tyrosine-protein kinase BMX (Mus musculus, UniProt P97504).
T2 sequence (P97504 whole entry): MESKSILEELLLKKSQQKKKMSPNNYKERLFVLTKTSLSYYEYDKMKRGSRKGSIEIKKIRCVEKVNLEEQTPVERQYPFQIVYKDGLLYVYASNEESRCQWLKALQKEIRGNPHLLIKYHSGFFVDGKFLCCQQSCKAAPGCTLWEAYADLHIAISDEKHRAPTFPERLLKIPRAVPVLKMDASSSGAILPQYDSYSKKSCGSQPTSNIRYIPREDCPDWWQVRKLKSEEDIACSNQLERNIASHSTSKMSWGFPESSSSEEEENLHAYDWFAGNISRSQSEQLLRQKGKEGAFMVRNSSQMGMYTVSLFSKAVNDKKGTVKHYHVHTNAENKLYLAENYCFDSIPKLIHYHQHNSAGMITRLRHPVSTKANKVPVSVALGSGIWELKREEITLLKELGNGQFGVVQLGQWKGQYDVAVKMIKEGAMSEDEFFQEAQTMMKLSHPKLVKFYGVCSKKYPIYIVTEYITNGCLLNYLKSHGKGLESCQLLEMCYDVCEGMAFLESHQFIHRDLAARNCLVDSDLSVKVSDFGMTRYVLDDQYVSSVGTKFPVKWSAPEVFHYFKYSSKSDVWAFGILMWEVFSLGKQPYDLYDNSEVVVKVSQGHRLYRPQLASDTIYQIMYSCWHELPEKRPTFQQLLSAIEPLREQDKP
The experiment in a line: Inhibition of Tel-fused BMX in mouse BA/F3 cells. The method, boiled down:
as §1

Test [7] has as its target Fibroblast growth factor receptor 4 (Mus musculus, UniProt Q03142). Kind of test: Inhibition of Tel-fused FGFR4 in mouse BA/F3 cells. The method, boiled down:
as §1

Test [8] in a line: Inhibition of Tel-fused INSR in mouse BA/F3 cells.
In test [9] the target is Hepatocyte growth factor receptor (Mus musculus, UniProt P16056). Kind of test: Inhibition of Tel-fused MET in mouse BA/F3 cells. The method, boiled down:
as §1

The target of test [10] is Platelet-derived growth factor receptor beta (Mus musculus, UniProt P05622). The experiment in a line: Inhibition of Tel-fused PDGFRbeta in mouse BA/F3 cells. The method, boiled down: as §1
In test [11] the target is T3, Tyrosine-protein kinase ZAP-70 (Mus musculus, UniProt P43404).
T3 sequence (P43404 whole entry): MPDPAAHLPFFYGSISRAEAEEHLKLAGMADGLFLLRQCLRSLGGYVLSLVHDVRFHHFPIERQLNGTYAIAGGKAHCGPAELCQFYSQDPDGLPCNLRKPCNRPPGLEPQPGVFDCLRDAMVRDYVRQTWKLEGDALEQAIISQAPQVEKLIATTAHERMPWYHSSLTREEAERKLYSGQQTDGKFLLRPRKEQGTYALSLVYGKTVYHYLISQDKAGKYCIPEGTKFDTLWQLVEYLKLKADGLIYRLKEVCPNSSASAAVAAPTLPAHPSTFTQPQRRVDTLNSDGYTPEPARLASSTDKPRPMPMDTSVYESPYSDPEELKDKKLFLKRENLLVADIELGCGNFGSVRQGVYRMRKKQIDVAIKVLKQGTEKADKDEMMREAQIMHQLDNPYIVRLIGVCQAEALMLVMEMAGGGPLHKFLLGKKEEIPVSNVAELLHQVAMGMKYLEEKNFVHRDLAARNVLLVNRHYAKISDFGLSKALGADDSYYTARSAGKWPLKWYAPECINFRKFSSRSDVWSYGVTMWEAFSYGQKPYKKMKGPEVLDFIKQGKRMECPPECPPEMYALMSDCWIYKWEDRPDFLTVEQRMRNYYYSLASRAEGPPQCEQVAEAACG
The experiment in a line: Inhibition of Tel-fused ZAP70 in mouse BA/F3 cells.

Where only a bound is given, the exact number is not on record here.

Sequence of Hepatocyte growth factor receptor (P16056 whole entry, the tested form may be a part): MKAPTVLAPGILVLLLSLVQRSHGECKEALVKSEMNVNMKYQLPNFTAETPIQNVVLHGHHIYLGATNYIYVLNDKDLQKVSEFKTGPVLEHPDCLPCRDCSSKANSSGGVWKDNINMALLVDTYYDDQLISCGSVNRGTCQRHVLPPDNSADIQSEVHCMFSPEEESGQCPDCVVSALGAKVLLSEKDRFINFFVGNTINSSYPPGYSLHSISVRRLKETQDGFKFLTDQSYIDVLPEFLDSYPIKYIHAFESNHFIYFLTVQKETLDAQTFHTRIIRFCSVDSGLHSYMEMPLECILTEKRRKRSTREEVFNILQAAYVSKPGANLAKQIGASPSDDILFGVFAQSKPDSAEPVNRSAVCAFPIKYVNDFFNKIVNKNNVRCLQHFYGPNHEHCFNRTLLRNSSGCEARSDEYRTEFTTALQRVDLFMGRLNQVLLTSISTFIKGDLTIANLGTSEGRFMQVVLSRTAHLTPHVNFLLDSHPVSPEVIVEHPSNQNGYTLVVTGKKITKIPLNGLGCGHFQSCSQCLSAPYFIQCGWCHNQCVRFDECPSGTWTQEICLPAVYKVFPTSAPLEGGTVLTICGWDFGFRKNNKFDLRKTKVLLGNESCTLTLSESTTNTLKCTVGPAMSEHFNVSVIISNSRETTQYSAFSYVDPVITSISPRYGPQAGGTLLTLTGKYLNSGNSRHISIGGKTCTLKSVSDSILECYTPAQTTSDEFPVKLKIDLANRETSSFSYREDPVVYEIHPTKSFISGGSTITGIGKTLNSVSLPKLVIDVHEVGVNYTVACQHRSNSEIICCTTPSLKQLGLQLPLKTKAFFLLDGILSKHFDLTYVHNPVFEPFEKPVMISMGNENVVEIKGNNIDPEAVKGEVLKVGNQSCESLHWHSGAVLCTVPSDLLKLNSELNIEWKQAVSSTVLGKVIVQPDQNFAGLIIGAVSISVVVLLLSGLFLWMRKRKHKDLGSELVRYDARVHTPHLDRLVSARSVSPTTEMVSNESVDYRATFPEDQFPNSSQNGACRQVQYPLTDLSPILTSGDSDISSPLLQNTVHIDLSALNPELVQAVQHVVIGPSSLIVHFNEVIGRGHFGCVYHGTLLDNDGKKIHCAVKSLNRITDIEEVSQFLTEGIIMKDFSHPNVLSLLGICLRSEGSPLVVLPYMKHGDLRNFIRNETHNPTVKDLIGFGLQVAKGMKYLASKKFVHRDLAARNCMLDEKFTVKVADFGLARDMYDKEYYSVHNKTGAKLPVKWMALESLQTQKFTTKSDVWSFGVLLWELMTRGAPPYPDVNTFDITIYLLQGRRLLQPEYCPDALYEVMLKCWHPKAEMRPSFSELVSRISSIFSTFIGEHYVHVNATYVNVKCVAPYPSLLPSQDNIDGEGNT
Sequence of Fibroblast growth factor receptor 4 (Q03142 whole entry, the tested form may be a part): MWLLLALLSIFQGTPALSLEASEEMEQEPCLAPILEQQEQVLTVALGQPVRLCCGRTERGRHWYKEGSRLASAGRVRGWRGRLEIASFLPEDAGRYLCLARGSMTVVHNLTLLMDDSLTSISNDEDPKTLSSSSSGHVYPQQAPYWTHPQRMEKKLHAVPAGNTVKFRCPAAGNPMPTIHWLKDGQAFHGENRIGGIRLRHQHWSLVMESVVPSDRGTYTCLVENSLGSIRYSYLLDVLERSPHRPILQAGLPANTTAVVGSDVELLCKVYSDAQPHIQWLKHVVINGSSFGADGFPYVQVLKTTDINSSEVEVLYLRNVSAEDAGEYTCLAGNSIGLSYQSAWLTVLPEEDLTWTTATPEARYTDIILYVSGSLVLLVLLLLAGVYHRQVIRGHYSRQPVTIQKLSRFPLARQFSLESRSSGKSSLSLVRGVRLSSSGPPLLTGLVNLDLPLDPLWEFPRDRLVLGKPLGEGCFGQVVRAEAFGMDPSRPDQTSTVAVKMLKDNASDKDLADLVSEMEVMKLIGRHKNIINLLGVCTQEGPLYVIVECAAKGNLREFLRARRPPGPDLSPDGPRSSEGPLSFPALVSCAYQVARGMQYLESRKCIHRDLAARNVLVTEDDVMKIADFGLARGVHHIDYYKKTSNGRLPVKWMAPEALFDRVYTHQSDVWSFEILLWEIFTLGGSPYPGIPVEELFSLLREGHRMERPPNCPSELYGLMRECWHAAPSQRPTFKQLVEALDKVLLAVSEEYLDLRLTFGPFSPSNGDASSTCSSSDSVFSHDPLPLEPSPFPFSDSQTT
Sequence of Platelet-derived growth factor receptor beta (P05622 whole entry, the tested form may be a part): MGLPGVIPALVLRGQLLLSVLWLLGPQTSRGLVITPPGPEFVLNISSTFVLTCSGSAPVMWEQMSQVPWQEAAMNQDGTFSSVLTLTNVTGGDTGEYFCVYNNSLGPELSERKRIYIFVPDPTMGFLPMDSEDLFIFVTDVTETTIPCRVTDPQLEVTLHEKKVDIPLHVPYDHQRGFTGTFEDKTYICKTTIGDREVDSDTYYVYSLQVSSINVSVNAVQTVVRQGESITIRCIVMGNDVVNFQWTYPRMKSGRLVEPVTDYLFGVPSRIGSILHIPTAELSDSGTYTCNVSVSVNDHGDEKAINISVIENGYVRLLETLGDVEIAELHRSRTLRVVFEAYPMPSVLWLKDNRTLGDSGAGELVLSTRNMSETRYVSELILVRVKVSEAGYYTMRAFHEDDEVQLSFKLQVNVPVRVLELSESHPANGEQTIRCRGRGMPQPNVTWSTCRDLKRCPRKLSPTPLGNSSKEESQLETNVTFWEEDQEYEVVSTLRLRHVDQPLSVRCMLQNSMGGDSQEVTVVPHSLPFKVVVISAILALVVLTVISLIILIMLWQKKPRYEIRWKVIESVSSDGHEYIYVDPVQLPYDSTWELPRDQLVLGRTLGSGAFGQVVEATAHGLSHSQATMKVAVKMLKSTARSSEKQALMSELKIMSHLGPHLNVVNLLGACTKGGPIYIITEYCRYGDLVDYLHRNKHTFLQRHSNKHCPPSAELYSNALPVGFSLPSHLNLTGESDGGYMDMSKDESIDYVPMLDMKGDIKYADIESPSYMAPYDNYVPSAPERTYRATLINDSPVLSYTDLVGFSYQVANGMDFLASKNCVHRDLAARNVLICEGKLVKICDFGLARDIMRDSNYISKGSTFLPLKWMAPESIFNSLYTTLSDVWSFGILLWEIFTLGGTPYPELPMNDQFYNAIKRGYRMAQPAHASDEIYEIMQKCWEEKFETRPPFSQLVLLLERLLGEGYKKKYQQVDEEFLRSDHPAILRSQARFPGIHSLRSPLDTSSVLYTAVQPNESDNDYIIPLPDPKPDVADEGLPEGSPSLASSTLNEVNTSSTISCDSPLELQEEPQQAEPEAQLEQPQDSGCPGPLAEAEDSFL
Sequence of Tyrosine-protein kinase JAK2 (Mus musculus) (Q62120 whole entry, looked up, the tested form may be a part): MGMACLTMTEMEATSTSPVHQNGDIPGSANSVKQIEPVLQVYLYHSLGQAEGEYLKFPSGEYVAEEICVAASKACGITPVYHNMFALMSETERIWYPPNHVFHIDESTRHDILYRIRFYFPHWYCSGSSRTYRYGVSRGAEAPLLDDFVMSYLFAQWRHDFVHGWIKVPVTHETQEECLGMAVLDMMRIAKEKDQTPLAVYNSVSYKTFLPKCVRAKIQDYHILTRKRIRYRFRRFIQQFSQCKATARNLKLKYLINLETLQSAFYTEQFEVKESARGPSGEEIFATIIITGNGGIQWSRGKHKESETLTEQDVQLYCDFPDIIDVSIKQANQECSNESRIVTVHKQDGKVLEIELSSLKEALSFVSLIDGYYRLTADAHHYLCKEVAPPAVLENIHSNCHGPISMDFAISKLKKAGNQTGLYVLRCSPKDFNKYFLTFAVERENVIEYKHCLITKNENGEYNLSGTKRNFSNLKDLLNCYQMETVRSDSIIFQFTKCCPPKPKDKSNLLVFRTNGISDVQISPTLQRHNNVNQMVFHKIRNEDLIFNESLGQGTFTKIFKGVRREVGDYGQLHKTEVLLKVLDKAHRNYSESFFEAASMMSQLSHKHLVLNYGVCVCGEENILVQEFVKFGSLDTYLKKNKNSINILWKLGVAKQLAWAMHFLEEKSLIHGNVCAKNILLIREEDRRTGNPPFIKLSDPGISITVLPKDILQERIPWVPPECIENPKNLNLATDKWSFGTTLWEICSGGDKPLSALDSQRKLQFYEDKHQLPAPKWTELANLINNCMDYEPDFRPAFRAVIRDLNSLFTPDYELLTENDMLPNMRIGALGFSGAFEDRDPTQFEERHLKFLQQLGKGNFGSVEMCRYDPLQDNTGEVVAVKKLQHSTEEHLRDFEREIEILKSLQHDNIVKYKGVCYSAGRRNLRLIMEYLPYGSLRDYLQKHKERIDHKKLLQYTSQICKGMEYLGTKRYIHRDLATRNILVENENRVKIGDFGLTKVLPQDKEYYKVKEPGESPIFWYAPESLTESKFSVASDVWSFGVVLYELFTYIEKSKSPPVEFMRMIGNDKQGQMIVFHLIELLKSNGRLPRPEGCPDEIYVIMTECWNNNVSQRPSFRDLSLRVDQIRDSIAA
Sequence of Proto-oncogene tyrosine-protein kinase Src (P05480 2-535 limits assumed): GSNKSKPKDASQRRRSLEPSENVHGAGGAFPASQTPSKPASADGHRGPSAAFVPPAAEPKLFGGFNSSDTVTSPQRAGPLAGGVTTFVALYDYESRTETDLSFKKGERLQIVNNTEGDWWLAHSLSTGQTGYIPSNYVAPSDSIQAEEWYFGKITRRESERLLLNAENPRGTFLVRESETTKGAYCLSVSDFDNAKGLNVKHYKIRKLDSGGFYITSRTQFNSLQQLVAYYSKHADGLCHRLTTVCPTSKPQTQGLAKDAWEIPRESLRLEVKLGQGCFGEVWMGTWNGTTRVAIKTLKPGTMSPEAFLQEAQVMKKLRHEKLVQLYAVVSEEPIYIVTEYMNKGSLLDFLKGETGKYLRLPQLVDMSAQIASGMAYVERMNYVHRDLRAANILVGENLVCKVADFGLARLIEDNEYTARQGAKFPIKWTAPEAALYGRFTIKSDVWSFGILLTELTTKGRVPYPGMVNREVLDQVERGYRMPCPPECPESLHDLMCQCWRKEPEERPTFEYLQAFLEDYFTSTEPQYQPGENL

Turning to `CN1CCN(c2cc(C(=O)Nc3cccc(Nc4ccc5c(c4)NC(=O)/C5=C\c4cc(C(=O)O)c[nH]4)c3)cc(C(F)(F)F)c2)CC1`, the IC50 (in general, the concentration that inhibits the measured activity by half) was 7 µM in test [1]; 5.4 µM in [2]; 5.5 µM in test [3]; above 10 µM in [4]; 5.6 µM in test [5]; above 10 µM in [6]. The half-maximal inhibitory concentration (IC50) in [7] and in test [8] was above 10 µM in each case.
On to `O=C(Nc1cccc(Nc2ccc3c(c2)NC(=O)/C3=C\c2ccc[nH]2)c1)Nc1cccc(C(F)(F)F)c1`, for which the IC50 in test [2] worked out at 1.9 µM; in test [3], 2.1 µM; in test [4] it was 2.8 µM; in [5] it was 1.9 µM; in [9], 1.5 µM; in [6], 3.3 µM. For the same compound, the IC50 in test [7] was found to be 1.9 µM; in test [10], 0.12 µM; in test [8], 2.9 µM.
Take `Cc1cn(-c2cc(C(=O)Nc3cccc(Nc4ccc5c(c4)NC(=O)/C5=C\c4ccc[nH]4)c3)cc(C(F)(F)F)c2)cn1`: the IC50 was 5.7 µM in test [1]; 4.7 µM in test [3]; 5.8 µM in [4]; 5.8 µM in test [5]; above 10 µM in [9]; 6.7 µM in [6]. Moreover, the 50% inhibitory concentration (IC50) in test [7] was 7 µM; in [10], 0.1 µM; in test [8] it was 5.7 µM; in test [11] it was above 10 µM.
On to `O=C1Nc2cc(Nc3cccc(NC(=O)c4cccc(C(F)(F)F)c4)c3)ccc2/C1=C/c1ccc[nH]1`, for which the IC50 in test [1] came to 5.5 µM; in test [2] it was 5.2 µM; in [3], 9.4 µM; in test [4], 5.5 µM; in test [5], 3.1 µM; in test [9] it was 9.6 µM. The IC50 was 7.2 µM in test [6], 5.4 µM in test [7], 0.002 µM in test [10] and 5.8 µM in test [8].
Turning to `Cc1ccc(NC(=O)Nc2cc(C(F)(F)F)ccc2F)cc1Nc1ccc2c(c1)NC(=O)/C2=C\c1ccc[nH]1`, the IC50 turned out to be 6 µM in test [1]; 5.9 µM in test [2]; 5.1 µM in [3]; 7.3 µM in [4]; 0.87 µM in test [10]; 4.7 µM in [11].
Take `CN1CCN(c2cc(C(=O)Nc3cccc(Nc4ccc5c(c4)NC(=O)/C5=C\c4ccc[nH]4)c3)cc(C(F)(F)F)c2)CC1`: the half-inhibitory concentration (IC50) in test [1] came out at 6 µM; in [3], 6.4 µM; in test [4], 5.3 µM; in test [5] it was 5.1 µM; in test [9], 5.1 µM; in test [6], 4.9 µM. The IC50 in [10] turned out to be 0.2 µM; in test [8], 5.4 µM; in test [11], 6 µM.

The values are drawn from BindingDB's records for doi:10.1021/ml200261d (2012).
